SMILES strings stand for the structures. Calls of active or inactive are those of the source. No cut-off for these calls is given here.

In data set [1] the target is T1, Procathepsin L (Homo sapiens, UniProt P07711). In words: Inhibition of human liver cathepsin L assessed as pseudo Michaelis-Menten constant at 10 nM using varying levels of Z-Phe-Arg-AMC as substrate measured every 5 mins for 1 hr by fluorescence assay.
The target in data set [2] is T2, Cathepsin B (Homo sapiens, UniProt P07858). In words: Inhibition of human liver cathepsin B assessed as pseudo Michaelis-Menten constant at 10 nM using varying levels of Z-Arg-Arg-AMC as substrate measured every 5 mins for 1 hr by fluorescence assay.
Data set [3] deals with T1, Procathepsin L. In words: Inhibition of human liver cathepsin L using Z-Phe-Arg-AMC as substrate assessed as second order rate constant measured every 5 mins for 1 hr by fluorescence assay. In short, it runs like this: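 Human liver cathepsin L in acetate buffer pH 5.5 (340 mM sodium acetate, 60 mM acetic acid, 1 mM EDTA, 3 mM DTT). Conjugate 1–500 nM; Z-Phe-Arg-AMC 100 μM; 37 °C. […] Biological triplicate.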

Data set [4] is described as follows: Ratio of drug uptake in SCID mouse xenograted with human HT-29 cells assessed as tumour retention to drug uptake in kidney of SCID mouse xenografted with human HT-29 cells cotreated with D-lysine at 40 mg/kg measured after 24 hrs using 177Lu labelled compound. To be noted: in vivo. In kind it is ADME, organism-based, Tumor/Kidney. In short, it runs like this:
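HT-29 s.c. xenografts in female SCID mice. 177Lu conjugate given i.v. by tail vein at 10 μCi (0.37 MBq)/mouse, co-injected with D-lysine 40 mg/kg. Tissues were taken at 24 h, weighed and gamma counted. Uptake expressed as %ID/g (n = 5, mean ± SD); tumor-to-tissue ratios derived from these values.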

The nature of data set [5]: Drug uptake in muscle of SCID mouse xenografted with human HT-29 cells pretreated for 1 hr with colchicine at 1 mg/kg, ip followed by 177Lu labelled compound at 0.37 MBq/mouse, iv measured at 24 hrs by gamma counter analysis. The class given is ADME, organism-based, Muscle tissue. The settings on record: in vivo. In a few lines: (§1)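 HT-29 flank xenografts in female SCID mice (5 × 10^6 cells in Matrigel, about 80 mm3). Colchicine 1 mg/kg was given i.p. before a tail-vein injection of 10 μCi (0.37 MBq) of purified 177Lu-conjugate. Tissues were taken at 24 h, weighed and gamma-counted as %ID/g; mean ± SD, n = 5.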
A general note: Xenograft models place foreign cells or tissue in a host animal.

Data set [6] deals with T1, Procathepsin L. In words: Binding affinity to cathepsin L in human HT-29 cells assessed as intracellular adduct formation at 0.74 MBq incubated for 4 hrs in presence of E-64 using 177Lu labelled compound by SDS-PAGE analysis. Details: dose or concentration left out as unconfirmed. In kind it is cell-based. In a few lines: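 HT-29 cells (1 × 10^6/well) incubated 4 h at 37 °C with 177Lu conjugate (20 μCi, 0.74 MBq) in 1 mL medium, with or without E-64 (10 μM) or NTSR1 peptide N1 (20 μM). Cells washed and refed; at set times cells pooled, RIPA-lysed with protease inhibitor. Lysates heated 85 °C 2 min, run on 16% tris-glycine SDS-PAGE, and phosphor autoradiography taken after 72 h exposure.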

Data set [7] in a line: Drug uptake in bone of SCID mouse xenografted with human HT-29 cells pretreated for 1 hr with colchicine at 1 mg/kg, ip followed by 177Lu labelled compound at 0.37 MBq/mouse, iv measured at 24 hrs by gamma counter analysis. The settings on record: in vivo. The class given is ADME, organism-based, Bone element. In short, it runs like this:
as §1

The nature of data set [8]: Drug retention in human HT-29 cells assessed as increase in mean fluorescence intensity at 5 uM incubated for 2 hrs and measured at 24 hrs using natEu labelled compound by lysotracker green staining based confocal microscopic analysis. The class given is ADME, cell-based. The settings on record: ht-29, 2 h. In a few lines: (§2)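 HT-29 cells (1.25 × 10^5/well) loaded with natEu conjugate (5 μM), washed, then chased in fresh medium up to 24 h. Lysotracker Green (100 nM) applied 2 h before each read; cells fixed and imaged confocally at 405/488 nm. Per-cell mean fluorescence and Lysotracker co-localization quantified.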

Data set [9] in a line: Drug retention in liver of mouse xenografted with human HT-29 cells assessed as tissue-conjugate adduct formation at 29.6 MBq co-treated with D-lysine at 40 mg/kg measured after 72 hrs using 177Lu labelled compound by SDS-PAGE analysis. The settings on record: in vivo. The class given is ADME, organism-based.
Data set [10] in a line: Drug retention in kidney of mouse xenografted with human HT-29 cells assessed as reduction in tissue-conjugate adduct formation at 29.6 MBq co-treated with D-lysine at 40 mg/kg measured after 72 hrs using 177Lu labelled compound by SDS-PAGE analysis. The class given is ADME, organism-based. The settings on record: in vivo.
A short description of data set [11]: Ratio of drug uptake in SCID mouse xenograted with human HT-29 cells assessed as tumour retention to drug uptake in pancreas of SCID mouse xenografted with human HT-29 cells cotreated with D-lysine at 40 mg/kg measured after 24 hrs using 177Lu labelled compound. The class given is ADME, organism-based, Tumor/Pancreas. The settings on record: in vivo.
Data set [12] is described as follows: Drug retention in human HT-29 cells assessed as increase in mean fluorescence intensity at 5 uM incubated for 2 hrs and measured at 2 to 4 hrs using natEu labelled compound by lysotracker green staining based confocal microscopic analysis. The class given is ADME, cell-based. To be noted: ht-29, 2 h. In short, it runs like this:
as §2

A short description of data set [13]: Drug retention in tumor lysates of mouse xenografted with human HT-29 cells assessed as macromolecule associated radioactivity at 29.6 MBq measured after 72 hrs using 177Lu labelled compound by gamma counter analysis relative to control. In kind it is ADME, tissue-based, Neoplasm. To be noted: in vivo. In a few lines:
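HT-29 xenograft mice given 800 μCi (29.6 MBq) 177Lu conjugate i.v. and killed at 72 h. Tumor, liver and kidney homogenized in RIPA with protease inhibitor and supernatants run on SDS-PAGE autoradiography. Other supernatant aliquots filtered through 10 kDa MWCO devices to give the % macromolecule-associated radioactivity; n = 3.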

Data set [14] deals with T2, Cathepsin B. In words: Binding affinity to human liver cathepsin B assessed as protein-conjugate adduct formation at 0.74 MBq incubated for 30 mins in presence of DOTA-beta-ala-[N-alpha-Me8, Dmt11, Tle12] NT6-13 using 177Lu labelled compound by SDS-PAGE analysis. The settings on record: 0.74 M. In a few lines:
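Purified human liver CatB or CatL (3 nM) in 50 mM sodium acetate/1 mM EDTA pH 5.0 incubated 30 min with 177Lu conjugate (500,000 cpm) in Tris/MgCl2/DTT buffer pH 5.5, alone or with E-64 (10 μM) or N1 (20 μM). Mixtures heated 85 °C 2 min, run on 16% tris-glycine gel at 110 V for 90 min, and read by phosphor autoradiography.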

The nature of data set [15]: Drug uptake in SCID mouse xenografted with human HT-29 cells assessed as tumour retention pretreated for 1 hr with colchicine at 1 mg/kg, ip followed by 177Lu labelled compound at 0.37 MBq/mouse, iv measured at 24 hrs by gamma counter analysis. In kind it is ADME, organism-based. To be noted: in vivo. In short, it runs like this:
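Female SCID mice bearing s.c. flank HT-29 xenografts (5 × 10^6 cells in Matrigel, ~80 mm3). Given 10 μCi (0.37 MBq) 177Lu conjugate i.v. by tail vein; groups sacrificed at 4, 24, 72 h. Tissues weighed and gamma-counted as %ID/g, excretion as %ID; n = 5, mean ± SD. Blocking arms: colchicine 1 mg/kg i.p. beforehand, or D-lysine 40 mg/kg co-injected.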

Data set [16] in a line: Drug retention in tumor of mouse xenografted with human HT-29 cells assessed as tissue-conjugate adduct formation at 29.6 MBq co-treated with D-lysine at 40 mg/kg measured after 72 hrs using 177Lu labelled compound by SDS-PAGE analysis. The settings on record: in vivo. In kind it is ADME, organism-based, Neoplasm.

T1 sequence (P07711 114-333 limits assumed): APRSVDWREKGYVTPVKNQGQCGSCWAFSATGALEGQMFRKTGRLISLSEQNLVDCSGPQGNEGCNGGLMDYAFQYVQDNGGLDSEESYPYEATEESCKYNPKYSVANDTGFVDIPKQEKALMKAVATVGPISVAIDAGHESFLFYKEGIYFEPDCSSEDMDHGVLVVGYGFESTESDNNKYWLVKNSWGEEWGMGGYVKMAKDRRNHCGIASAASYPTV

For the molecule `Cc1cc(O)cc(C)c1C[C@H](NC(=O)[C@@H]1CCCN1C(=O)[C@H](CCCNC(=N)N)NC(=O)[C@H](CCCNC(=N)N)N(C)C(=O)[C@@H]1CCCN1C(=O)[C@H](CCCCN)NC(=O)[C@@H](CO)NC(=O)[C@@H](CO)NC(=O)[C@@H](CO)NC(=O)[C@H](Cc1cn(CCNC(=O)[C@H](CCCNC(=N)N)NC(=O)[C@H](CC(C)C)NC(=O)CCC(=O)O)nn1)NC(=O)CN1CCN(CC(=O)O)CCN(CC(=O)O)CCN(CC(=O)O)CC1)C(=O)N[C@H](C(=O)N[C@@H](CC(C)C)C(=O)O)C(C)(C)C`, the K turned out to be 37 µM in [1] and 182 µM in data set [2].

Take `Cc1cc(O)cc(C)c1C[C@H](NC(=O)[C@@H]1CCCN1C(=O)[C@H](CCCNC(=N)N)NC(=O)[C@H](CCCNC(=N)N)N(C)C(=O)[C@@H]1CCCN1C(=O)[C@H](CCCCN)NC(=O)[C@@H](CO)NC(=O)[C@@H](CO)NC(=O)[C@@H](CO)NC(=O)[C@H](Cc1cn(CCNC(=O)[C@H](CCCNC(=N)N)NC(=O)[C@H](CC(C)C)NC(=O)C2OC2C(=O)O)nn1)NC(=O)CN1CCN(CC(=O)O)CCN(CC(=O)O)CCN(CC(=O)O)CC1)C(=O)N[C@H](C(=O)N[C@@H](CC(C)C)C(=O)O)C(C)(C)C` (stereo partly specified): in [3], the K was 24000 M⁻¹ s⁻¹. For the same molecule, the Ratio in [4] stood at 0.2; in [11], 75. The Drug uptake in [5] is reported as 0.06 % ID/g; in data set [7] it was 0.36 % ID/g; in data set [8], “Active”; in [9], “Not Active”; in data set [10], 47%; in data set [12], “Not Active”. Also, the Drug uptake in data set [13] is reported as 80%; in data set [15], 1.7 % ID/g; in data set [16], “Active”. Besides, the result in data set [6] and in data set [14] was Active.
